Data taken from ChEMBL document CHEMBL3580633, “Benzoxaborole antimalarial agents. Part 4. Discovery of potent 6-(2-(alkoxycarbonyl)pyrazinyl-5-oxy)-1,3-dihydro-1-hydroxy-2,1-benzoxaboroles” (J Med Chem, 2015).

test system: Plasmodium berghei; test: Antiplasmodial activity against Plasmodium berghei infected in Swiss Webster mouse assessed as mouse survival at 3 mg/kg, po dosed once daily for 4 consecutive days beginning 1 hr after initial infection and measured on day 7 post infection by Giemsa staining method; assay type: functional; conditions: not given
Method in brief: (§1)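 Female Swiss Webster mice (about 20 g) infected ip with 6 × 10^6 P. berghei-infected erythrocytes. Oral gavage once daily for 4 days, starting 1 h after infection. Vehicle PEG300/propylene glycol/water (55/25/20 by weight). Giemsa-smear parasitemia counted daily from day 4. Mice euthanised above 50% parasitemia. Survival followed to day 21, 5 mice per dose, chloroquine 30 mg/kg as reference.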

Structure (SMILES) | survival at 3 mg/kg [%]
O=C(O)c1ccc(Oc2ccc3c(c2)B(O)OC3)cn1 | 60
COC(=O)c1cnc(Oc2ccc3c(c2)B(O)OC3)cn1 | 100

test system: Plasmodium berghei; test: Antiplasmodial activity against Plasmodium berghei infected in Swiss Webster mouse assessed as mouse survival at 11 mg/kg, po dosed once daily for 4 consecutive days beginning 1 hr after initial infection and measured on day 6 post infection by Giemsa staining method; assay type: functional; conditions: not given; method in brief: as §1

Structure (SMILES) | survival at 11 mg/kg [%]
O=C(O)c1ccc(Oc2ccc3c(c2)B(O)OC3)cn1 | 100
COC(=O)c1cnc(Oc2ccc3c(c2)B(O)OC3)cn1 | 100

test system: Plasmodium berghei; test: Antiplasmodial activity against Plasmodium berghei infected in Swiss Webster mouse assessed as mouse survival at 33 mg/kg, po dosed once daily for 4 consecutive days beginning 1 hr after initial infection and measured on day 4 post infection by Giemsa staining method; assay type: functional; conditions: not given
Method in brief: (§2)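 Female Swiss Webster mice (about 20 g) were infected ip with 6 × 10^6 P. berghei-infected erythrocytes from a donor mouse. They were dosed by oral gavage once daily for 4 days, starting 1 h post-infection, in PEG 300/propylene glycol/water (55/25/20 by weight). Parasitemia was read daily on Giemsa smears from day 4, and mice were euthanized above 50% parasitemia. Percent survival was tracked to 21 days.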

Structure (SMILES) | survival at 33 mg/kg [%]
O=C(O)c1ccc(Oc2ccc3c(c2)B(O)OC3)cn1 | 100
COC(=O)c1cnc(Oc2ccc3c(c2)B(O)OC3)cn1 | 100

test system: Plasmodium falciparum; test: Antimalarial activity against chloroquine-resistant Plasmodium falciparum W2 cultured in human erythrocytes assessed as inhibition of parasite growth incubated for 48 hrs by YOYO-1 staining based flow cytometry; assay type: functional, organism-based; conditions: W2, 48 h

Structure (SMILES) | IC50 [nM]
O=C(O)c1ccc(Oc2ccc3c(c2)B(O)OC3)cn1 | 170
COC(=O)c1cnc(Oc2ccc3c(c2)B(O)OC3)cn1 | 1.4

test system: Plasmodium berghei; test: Antiplasmodial activity against Plasmodium berghei infected in Swiss Webster mouse assessed as mouse survival at 11 mg/kg, po dosed once daily for 4 consecutive days beginning 1 hr after initial infection and measured on day 8 post infection by Giemsa staining method; assay type: functional; conditions: not given; method in brief: as §1

Structure (SMILES) | survival at 11 mg/kg [%]
O=C(O)c1ccc(Oc2ccc3c(c2)B(O)OC3)cn1 | 40
COC(=O)c1cnc(Oc2ccc3c(c2)B(O)OC3)cn1 | 100

test system: Plasmodium berghei; test: Antiplasmodial activity against Plasmodium berghei infected in Swiss Webster mouse assessed as mouse survival at 33 mg/kg, po dosed once daily for 4 consecutive days beginning 1 hr after initial infection and measured on day 6 post infection by Giemsa staining method; assay type: functional; conditions: not given; method in brief: as §2

Structure (SMILES) | survival at 33 mg/kg [%]
O=C(O)c1ccc(Oc2ccc3c(c2)B(O)OC3)cn1 | 100
COC(=O)c1cnc(Oc2ccc3c(c2)B(O)OC3)cn1 | 100

test system: Plasmodium berghei; test: Antiplasmodial activity against Plasmodium berghei infected in Swiss Webster mouse assessed as mouse survival at 1 mg/kg, po dosed once daily for 4 consecutive days beginning 1 hr after initial infection and measured on day 5 post infection by Giemsa staining method; assay type: functional; conditions: not given; method in brief: as §1

Structure (SMILES) | survival at 1 mg/kg [%]
O=C(O)c1ccc(Oc2ccc3c(c2)B(O)OC3)cn1 | 100
COC(=O)c1cnc(Oc2ccc3c(c2)B(O)OC3)cn1 | 100

test system: Plasmodium berghei; test: Antiplasmodial activity against Plasmodium berghei infected in Swiss Webster mouse assessed as mouse survival at 33 mg/kg, po dosed once daily for 4 consecutive days beginning 1 hr after initial infection and measured on day 7 post infection by Giemsa staining method; assay type: functional; conditions: not given; method in brief: as §2

Structure (SMILES) | survival at 33 mg/kg [%]
O=C(O)c1ccc(Oc2ccc3c(c2)B(O)OC3)cn1 | 100
COC(=O)c1cnc(Oc2ccc3c(c2)B(O)OC3)cn1 | 100

test system: Plasmodium berghei; test: Antiplasmodial activity against Plasmodium berghei infected in Swiss Webster mouse assessed as mouse survival at 100 mg/kg, po dosed once daily for 4 consecutive days beginning 1 hr after initial infection and measured on day 7 post infection by Giemsa staining method; assay type: functional; conditions: not given; method in brief: as §1

Structure (SMILES) | survival at 100 mg/kg [%]
O=C(O)c1ccc(Oc2ccc3c(c2)B(O)OC3)cn1 | 100
COC(=O)c1cnc(Oc2ccc3c(c2)B(O)OC3)cn1 | 100

test system: Plasmodium berghei; test: Antiplasmodial activity against Plasmodium berghei infected in Swiss Webster mouse assessed as mouse survival at 3 mg/kg, po dosed once daily for 4 consecutive days beginning 1 hr after initial infection and measured on day 4 post infection by Giemsa staining method; assay type: functional; conditions: not given; method in brief: as §1

Structure (SMILES) | survival at 3 mg/kg [%]
O=C(O)c1ccc(Oc2ccc3c(c2)B(O)OC3)cn1 | 100
COC(=O)c1cnc(Oc2ccc3c(c2)B(O)OC3)cn1 | 100

test system: Plasmodium berghei; test: Antiplasmodial activity against Plasmodium berghei infected in Swiss Webster mouse assessed as mouse survival at 1 mg/kg, po dosed once daily for 4 consecutive days beginning 1 hr after initial infection and measured on day 9 post infection by Giemsa staining method; assay type: functional; conditions: not given; method in brief: as §1

Structure (SMILES) | survival at 1 mg/kg [%]
COC(=O)c1cnc(Oc2ccc3c(c2)B(O)OC3)cn1 | 0

test system: Plasmodium berghei; test: Antiplasmodial activity against Plasmodium berghei infected in Swiss Webster mouse assessed as mouse survival at 100 mg/kg, po dosed once daily for 4 consecutive days beginning 1 hr after initial infection and measured on day 8 post infection by Giemsa staining method; assay type: functional; conditions: not given; method in brief: as §1

Structure (SMILES) | survival at 100 mg/kg [%]
O=C(O)c1ccc(Oc2ccc3c(c2)B(O)OC3)cn1 | 80
COC(=O)c1cnc(Oc2ccc3c(c2)B(O)OC3)cn1 | 100

test system: Plasmodium berghei; test: Antiplasmodial activity against Plasmodium berghei infected in Swiss Webster mouse assessed as mouse survival at 100 mg/kg, po dosed once daily for 4 consecutive days beginning 1 hr after initial infection and measured on day 9 post infection by Giemsa staining method; assay type: functional; conditions: not given; method in brief: as §1

Structure (SMILES) | survival at 100 mg/kg [%]
O=C(O)c1ccc(Oc2ccc3c(c2)B(O)OC3)cn1 | 0
COC(=O)c1cnc(Oc2ccc3c(c2)B(O)OC3)cn1 | 100

test system: Plasmodium berghei; test: Antiplasmodial activity against Plasmodium berghei infected in Swiss Webster mouse assessed as […] dosed orally once daily for 4 consecutive days beginning 1 hr after initial infection and measured on day 4 after onset of treatment by Giemsa staining method; assay type: functional; conditions: po
Method in brief: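 In the P. berghei model, female Swiss Webster mice were infected ip with 6 × 10^6 infected erythrocytes. They were gavaged once daily for 4 days from 1 h post-infection, in PEG 300/propylene glycol/water (55/25/20 by weight), with 5 mice per dose. Parasitemia was counted on Giemsa smears. ED90 is the dose reducing parasitemia 90% versus vehicle controls 4 days after therapy began, fitted by nonlinear regression.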

Structure (SMILES) | ED90 [mg/kg]
O=C(O)c1ccc(Oc2ccc3c(c2)B(O)OC3)cn1 | 21.1
COC(=O)c1cnc(Oc2ccc3c(c2)B(O)OC3)cn1 | 7

test system: Plasmodium berghei; test: Antiplasmodial activity against Plasmodium berghei infected in Swiss Webster mouse assessed as mouse survival at 100 mg/kg, po dosed once daily for 4 consecutive days beginning 1 hr after initial infection and measured on day 6 post infection by Giemsa staining method; assay type: functional; conditions: not given; method in brief: as §1

Structure (SMILES) | survival at 100 mg/kg [%]
O=C(O)c1ccc(Oc2ccc3c(c2)B(O)OC3)cn1 | 100
COC(=O)c1cnc(Oc2ccc3c(c2)B(O)OC3)cn1 | 100

test system: Plasmodium berghei; test: Antiplasmodial activity against Plasmodium berghei infected in Swiss Webster mouse assessed as mouse survival at 1 mg/kg, po dosed once daily for 4 consecutive days beginning 1 hr after initial infection and measured on day 8 post infection by Giemsa staining method; assay type: functional; conditions: not given; method in brief: as §1

Structure (SMILES) | survival at 1 mg/kg [%]
O=C(O)c1ccc(Oc2ccc3c(c2)B(O)OC3)cn1 | 0
COC(=O)c1cnc(Oc2ccc3c(c2)B(O)OC3)cn1 | 40

test system: Plasmodium berghei; test: Antiplasmodial activity against Plasmodium berghei infected in Swiss Webster mouse assessed as mouse survival at 33 mg/kg, po dosed once daily for 4 consecutive days beginning 1 hr after initial infection and measured on day 9 post infection by Giemsa staining method; assay type: functional; conditions: not given; method in brief: as §2

Structure (SMILES) | survival at 33 mg/kg [%]
O=C(O)c1ccc(Oc2ccc3c(c2)B(O)OC3)cn1 | 0
COC(=O)c1cnc(Oc2ccc3c(c2)B(O)OC3)cn1 | 100

test system: Plasmodium berghei; test: Antiplasmodial activity against Plasmodium berghei infected in Swiss Webster mouse assessed as mouse survival at 11 mg/kg, po dosed once daily for 4 consecutive days beginning 1 hr after initial infection and measured on day 7 post infection by Giemsa staining method; assay type: functional; conditions: not given; method in brief: as §1

Structure (SMILES) | survival at 11 mg/kg [%]
O=C(O)c1ccc(Oc2ccc3c(c2)B(O)OC3)cn1 | 100
COC(=O)c1cnc(Oc2ccc3c(c2)B(O)OC3)cn1 | 100

test system: Plasmodium falciparum; test: Antimalarial activity against chloroquine-sensitive Plasmodium falciparum 3D7 cultured in human erythrocytes incubated for 48 hrs by [3H]-hypoxanthine incorporation assay; assay type: functional, organism-based; conditions: not given
Method in brief: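 3D7 parasites in human erythrocytes, RPMI-1640 with 0.5% Albumax II, […], 37 °C, 5% O2/5% CO2. Asynchronous cultures (0.5% parasitemia, 2% hematocrit) given 3-fold serial dilutions for 24 h. [3H]hypoxanthine then added for a further 24 h, and incorporation counted by scintillation. Normalised to drug-free infected cells. IC50 from at least three independent experiments.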

Structure (SMILES) | IC50 [nM]
O=C(O)c1ccc(Oc2ccc3c(c2)B(O)OC3)cn1 | 540
COC(=O)c1cnc(Oc2ccc3c(c2)B(O)OC3)cn1 | 1.9

test system: Jurkat; test: Cytotoxicity against human Jurkat cells incubated for 72 hrs by MTT assay; assay type: cell-based; conditions: not given

Structure (SMILES) | IC50 [nM]
COC(=O)c1cnc(Oc2ccc3c(c2)B(O)OC3)cn1 | 7590

test system: Plasmodium berghei; test: Antiplasmodial activity against Plasmodium berghei infected in Swiss Webster mouse assessed as mouse survival at 1 mg/kg, po dosed once daily for 4 consecutive days beginning 1 hr after initial infection and measured on day 6 post infection by Giemsa staining method; assay type: functional; conditions: not given; method in brief: as §1

Structure (SMILES) | survival at 1 mg/kg [%]
O=C(O)c1ccc(Oc2ccc3c(c2)B(O)OC3)cn1 | 100
COC(=O)c1cnc(Oc2ccc3c(c2)B(O)OC3)cn1 | 100

test system: Plasmodium berghei; test: Antiplasmodial activity against Plasmodium berghei infected in Swiss Webster mouse assessed as mouse survival at 1 mg/kg, po dosed once daily for 4 consecutive days beginning 1 hr after initial infection and measured on day 4 post infection by Giemsa staining method; assay type: functional; conditions: not given; method in brief: as §1

Structure (SMILES) | survival at 1 mg/kg [%]
O=C(O)c1ccc(Oc2ccc3c(c2)B(O)OC3)cn1 | 100
COC(=O)c1cnc(Oc2ccc3c(c2)B(O)OC3)cn1 | 100

test system: Plasmodium berghei; test: Antiplasmodial activity against Plasmodium berghei infected in Swiss Webster mouse assessed as mouse survival at 3 mg/kg, po dosed once daily for 4 consecutive days beginning 1 hr after initial infection and measured on day 8 post infection by Giemsa staining method; assay type: functional; conditions: not given; method in brief: as §1

Structure (SMILES) | survival at 3 mg/kg [%]
O=C(O)c1ccc(Oc2ccc3c(c2)B(O)OC3)cn1 | 20
COC(=O)c1cnc(Oc2ccc3c(c2)B(O)OC3)cn1 | 80

test system: Plasmodium berghei; test: Antiplasmodial activity against Plasmodium berghei infected in Swiss Webster mouse assessed as mouse survival at 3 mg/kg, po dosed once daily for 4 consecutive days beginning 1 hr after initial infection and measured on day 6 post infection by Giemsa staining method; assay type: functional; conditions: not given; method in brief: as §1

Structure (SMILES) | survival at 3 mg/kg [%]
O=C(O)c1ccc(Oc2ccc3c(c2)B(O)OC3)cn1 | 100
COC(=O)c1cnc(Oc2ccc3c(c2)B(O)OC3)cn1 | 100
